Assay outcomes deposited in PubChem by several laboratories.
MEKK3 PB1 HTS – modulators of MEKK3-MEK5 PB1 binding, primary screen, biochemical, wildtype MEKK3, multiplex bead flow cytometry, Alexa488-MEK5 | Mitogen-activated protein kinase kinase kinase 3 (Homo sapiens), Q99759 | bead-based flow cytometry, Alexa488-MEK5 binding to MEKK3; actives lie on both sides; 0 = blocked by unlabeled MEK5, 100 = vehicle | 290,000 compounds, 1.4% hits | binding response (% of control), % at 10 µM;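 active means binding response more than 3 SD above or below the average of its plate-row segment, actives on both sides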;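 further: Alexa488 bead fluorescence after subtracting the streptavidin-only scavenger bead signal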
UBC13 polyUb – UBC13 polyubiquitin chain formation inhibitors, primary screen, biochemical, TR-FRET, uHTS. Ubiquitin-conjugating enzyme E2 N (Homo sapiens), P61088. inhibition, % at 20 µM. 330,000 compounds, 0.47% hits; in the data active means inhibition above about 45%, passing the limit was not always enough
Apaf-1 inh – inhibitors of human Apaf-1 apoptosome, primary screen, biochemical, DEVD-Rh110 fluorescence, uHTS. 330,000 compounds, 0.71% hits. inhibition, % at 20 µM. Apoptotic protease-activating factor 1 (Homo sapiens), O14727. reconstituted apoptosome caspase-3 activity; active means inhibition of at least 40% at 20 µM;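 further: plate controls were DMSO wells for no effect and DEVD-CHO caspase inhibitor wells for full effect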
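Material: biochemical Apaf-1 apoptosome reconstitution. Medium: Hepes buffer, pH 7.5. Also added: cytochrome c activation, bis-DEVD rhodamine 110 substrate. Timing: 30 min compound preincubation, 50 min activation, room temperature. Measured by: rhodamine 110 fluorescence at Ex 480/Em 540 nm.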
Pemphigus Ab inh – inhibitors of pemphigus antibody binding to DSG3, primary screen, biochemical, bead-based, flow cytometry, scFv-GFP. Desmoglein-3 (Homo sapiens), P32926. AID 588358, 2011. binding (percent of control), % at 10 µM. DSG3-coupled beads, scFv-anti-DSG3-GFP binding; stronger effect = lower value. 310,000 compounds, 0.48% hits;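 active means binding more than 3 SD below its plate's average and above zero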
MEKK2mut PB1 HTS – MEK5 binding signal on mutant MEKK2 PB1, primary screen, biochemical, multiplex bead flow cytometry, Alexa488-MEK5. percent response, % at 10 µM. Alexa488-MEK5 binding to MEKK2 mutant. AID 1530, 2009. 290,000 compounds, 0.35% hits; in the data active means percent response above about 24%, passing the limit was not always enough
MEKK2wt PB1 HTS – modulators of MEK5 binding to wildtype MEKK2, primary screen, biochemical, multiplex bead flow cytometry, Alexa488-MEK5 | Alexa488-MEK5 binding to MEKK2 WT; actives lie on both sides | 290,000 compounds, 1.1% hits | AID 1531, 2009 | binding response (% of control), % at 10 µM | Mitogen-activated protein kinase kinase kinase 2 (Homo sapiens), Q9Y2U5; in the data active means binding response below about 67% or above about 130%
MEKK2wt confirm – modulators of MEK5 binding to wildtype MEKK2, confirmation, biochemical, single concentration, multiplex bead flow cytometry | shares compounds with MEKK3 PB1 HTS | Alexa488-MEK5 binding to MEKK2 WT; actives lie on both sides | binding response (% of control), % at 10 µM | 5,900 compounds, 2.4% hits | AID 1892, 2009; in the data active means binding response below about 16% or above about 210%; inactive means in between
MEKK2mut-MEK5 – mutant MEKK2 PB1-MEK5 binding signal retest – biochemical, single concentration, multiplex bead flow cytometry, confirmation. shares compounds with MEKK3 PB1 HTS. Alexa488-MEK5 binding to MEKK2 mutant. 5,900 compounds, 2% hits. percent response, % at 10 µM. AID 1893, 2009; in the data active means percent response mostly above about 71%, no sharp cut-off; inactive means mostly below about 38%;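 further: higher means compound restores mutant binding toward wildtype level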
MEKK3-MEK5 inh – MEKK3 wild-type PB1 binding to MEK5, inhibitors, confirmation, biochemical, bead multiplex flow cytometry, single concentration, wildtype; AID 1894, 2009; 5,900 compounds, 1.8% hits; binding response (% of control), % at 10 µM; shares compounds with MEKK3 PB1 HTS; Alexa488-MEK5 binding to MEKK3; stronger effect = lower value;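 active means binding response below 72% of control, or above a set upper limit, though filed actives all read lower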;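 further: 100% = DMSO only wells and 0% = binding blocked by excess unlabeled MEK5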
Starred values were filed as active, the others as inactive; i = inactive; x = no result given; [ ] = another dose, or the depositor's remark. Only some compounds are listed: those with a hit (about 3.2% of all), similar ones and a draw of the others.

SMILES	MEKK3 PB1 HTS	UBC13 polyUb	Apaf-1 inh	Pemphigus Ab inh	MEKK2mut PB1 HTS	MEKK2wt PB1 HTS	MEKK2wt confirm	MEKK2mut-MEK5	MEKK3-MEK5 inh
CC(=O)C1=C(O)C(=O)N(Cc2ccco2)C1c1cccc(F)c1 (stereo unspecified)	129*	-15	12	100	0	113	97	-7	96
CCS(=O)(=O)c1nc(S(=O)(=O)c2ccc(Cl)cc2)c(N2CCc3ccccc3C2)s1	135*	-9	-406	97	0	102	100	3	103
COc1ccc(/C=C/C(=O)Oc2ccc(/C=N/NC(=O)c3ccccc3)cc2)cc1OC	138*	-3	-2	114	0	102	94	-9	94
CCOC(=O)CSc1nc2cc(C)ccc2cc1C#N	103	10	10	105	-5	101	x	x	x
Cc1ccc(N/C=C/c2onc(C)c2[N+](=O)[O-])cc1	37*[inhibitor]	-56	-18	103	-13	33*[inhibitor]	97	-4	100
CCOC(=O)C1CCCN(S(=O)(=O)c2cccs2)C1 (stereo unspecified)	122*	-5	-3	100	7	114	97	-7	97
COc1cc(CN2CCC(CO)(Cc3cccc(C(F)(F)F)c3)CC2)ccc1F	42*[inhibitor]	28	-22	100	-23	69	122	7	102
O=C(/C=C/c1cccc([N+](=O)[O-])c1)NCCSCc1ccc(Cl)cc1	144*	6	21	x	0	109	96	-4	105
OC1(c2ccc(Cl)cc2)CCN(Cc2c[nH]c3ccccc23)CC1	113	11	11	100	12	151*	130	11	103
COc1ccc(NC(=O)c2ccc3ccccc3c2OC)cc1	x	5	-4	106	x	x	x	x	x
O=C(CCN1C(=O)C2CCCCC2C1=O)N1CCN(S(=O)(=O)c2c(F)cccc2F)CC1 (stereo unspecified)	x	0	2	94	x	x	x	x	x
Cc1ccc(S(=O)(=O)N2CCOCC2)cc1NC(=O)COC(=O)Cn1c(C)csc1=O	x	-1	1	101	x	x	x	x	x
CC[C@H](C)[C@@H](CNC)NC[C@@H](Cc1ccc(O)cc1)NCC(C)(C)C	104	3	-5	106	-4	113	x	x	x
CC(C)(C)c1ccccc1OCCOCCN1CCCCCC1	106	16	-15	110	37	164*	138	17	107
CCOc1ccc(NC(=O)CC2C(=O)N(c3ccccc3)C(=S)N2Cc2ccccn2)cc1 (stereo unspecified)	1.0*[inhibitor]	6	-44	x	-18	1.0*[inhibitor]	107	3	101
CCOC(=O)C1CCCN(Cc2cccs2)C1 (stereo unspecified)	1.0*[inhibitor]	-1	-15	106	-18	-3.0*[inhibitor]	104	6	106
CCN1CCN(CCNC(=O)c2ccc(/C=C3/Sc4ccccc4N(Cc4cccc(Cl)c4)C3=O)cc2)CC1	111	23	28	99	120*	280*	234*	100*	116
COc1cc(O)c(C(CC(=O)N2CCCC(C)C2)c2ccc3c(c2)OCO3)c(OC)c1 (stereo unspecified)	121	0	16	109	2	142*	104	1	98
COc1ccc(-c2ccc(/C=C3\C(=O)N(c4ccccc4)N=C3c3ccccc3)o2)c([N+](=O)[O-])c1	88	-51	1	83	-7	87	x	x	x
COc1ccc2c(c1)[nH]c1c(N3CCN(Cc4ccc5c(c4)OCO5)CC3)ncnc12	114	-1	13	100	8	152*	146	33	107
CCN(CC)c1ccc(/C=C(\C#N)C(=O)c2ccc(Br)cc2)cc1	123	x	x	i	153*	148*	49	-48	85
Nc1ccccc1SC1CC(=O)N(c2ccccc2Cl)C1=O (stereo unspecified)	49*[inhibitor]	9	6	93	-24	59	101	7	102
O=C(NCc1ccc(Cl)cc1)C(=O)NCC(c1ccco1)N1CCOCC1 (stereo unspecified)	102	17	4	100	12	107	x	x	x
COCCCN1C(=O)C(CC(=O)NCC2CCCCC2)CC(C(=O)N(C)C)=C1C (stereo unspecified)	x	x	x	108	x	x	x	x	x
O=C(Nc1cc(Cl)ccc1Cl)P(=O)(O)c1ccccc1	x	x	x	96	x	x	x	x	x
SMILES	MEKK3 PB1 HTS	UBC13 polyUb	Apaf-1 inh	Pemphigus Ab inh	MEKK2mut PB1 HTS	MEKK2wt PB1 HTS	MEKK2wt confirm	MEKK2mut-MEK5	MEKK3-MEK5 inh
CCCOc1ccc(/C=N\NC(=O)CCc2n[nH]c(=O)[nH]c2=O)cc1OC	101	-11	4	95	-2	98	x	x	x
CCOC(=O)C1Nc2ccc(C(F)(F)F)cc2C2c3ccccc3CC12 (stereo unspecified)	105	23	29	102	5	108	x	x	x
O=C(c1ccccc1)c1c2c(cc3sc4ccccc4[n+]13)-c1cccc3cccc-2c13	91	x	x	135	-3	60*[inhibitor]	91	-2	93
FC(F)Oc1ccc(NC(=S)NCc2ccccc2)cc1	108	-8	2	97	0	95	x	x	x
Cc1cc[n+](CC(=O)c2ccc3c(c2)OCCO3)cc1	105	3	-16	84	18	111	x	x	x
Cc1cc(C(=O)CCC(=O)Nc2cccc(F)c2)c(C)s1	x	x	x	102	x	x	x	x	x
COC(=O)c1sc(NC(=O)COc2cccc(C)c2)nc1C	141*	2	-5	108	2	114	66	-26	62*
N#Cc1ccc(-c2ccc(F)cc2)nc1Oc1ccccc1	103	8	-6	83	2	102	x	x	x
Cc1ccc(C(=O)N[C@H](C(=O)Nc2cccc(S(=O)(=O)N3CCOCC3)c2)C(C)C)cc1	x	x	x	106	x	x	x	x	x
O=[N+]([O-])c1cc(Cl)ccc1N1CCN(c2cccc(C(F)(F)F)c2)CC1	103	5	7	107	14	138*	110	4	103
O=C(CSc1ccccc1C(=O)NCc1ccccc1)NC1CCCCCCC1	131*	8	10	82	0	101	101	-5	102
CC1CC2=C(C(=O)O1)C(C)Nc1ccccc1N2 (stereo unspecified)	155*	-5	-2	93	1	105	102	-1	100
